STAT1 blocker: STAT1 signaling inhibition | NIH 3T3 STAT1-luciferase reporter, IFN-gamma, luminescence | inhibition, % at 5.5 µM | 0.35% of 200,000 active | AID 920;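 active = inhibition above a set limit, the mean inhibition across all tested compounds plus 3 SD, cut at about 34% in these data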;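 also: 0% = IFN-gamma with DMSO and 100% = IFN-gamma with 300 µM nifuroxazide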
STAT3 blocker: inhibitors of IL-6 induced STAT3 signaling. 0.89% of 190,000 active. inhibition, % at 5.5 µM. AID 862. U3A cells, IL-6 STAT3-luciferase reporter, luminescence; host cell line lacks STAT1;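 active = inhibition above the mean inhibition across all screened compounds plus 3 SD, cut at about 44% in these data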;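 also: 0% = DMSO only wells and 100% = 100 µM nifuroxazide control wells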
STAT1 act: activators of IFN-gamma induced STAT1 signaling. NIH 3T3 STAT1-luciferase reporter, luminescence; 100% = IFN-gamma alone, no compound. activation (% of control), % at 5.5 µM. 2.6% of 200,000 active. AID 932;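 active = activation above the screen-wide mean activation plus 3 SD, cut at about 130% in these data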;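 also: raw ratio to IFN-gamma control signal so 100% means no change and 0% no light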
STAT3 act: STAT3 signaling activation; U3A cells, IL-6 STAT3-luciferase reporter, luminescence; 100% = signal with IL-6 EC80 alone; AID 871; 0.91% of 190,000 active; activation (% of control), % at 5.6 µM;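 active = activation above the screen-wide mean of compound activation plus 3 SD, cut at about 130% in these data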;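 also: 0% = background luminescence of wells with medium and substrate only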
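Material: STAT1-lacking human U3A cells, STAT3 luciferase reporter | Benchmarks: IL-6-only wells as 100% reference | Probe or stimulus: IL-6 (33 ng/mL) | Timing: Compound 1 h, then IL-6 6 h at 37 °C | Detection: Luminescence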
* = called active by the depositor; / = not tested or not shown. Most compounds without a hit are left out; they make up all but 4.3% or so of the library.

SMILES	STAT1 blocker	STAT3 blocker	STAT1 act	STAT3 act
O=c1c2c(nc3cc(-c4cccc(Cl)c4)[nH]n13)CCC2	-39	6	135*	98
O=C(N/N=C/c1ccc(OCc2ccccc2)cc1)c1ccncc1	-5	8	103	96
CCOc1ccc2nc(NC(=O)COC)sc2c1	-43	19	138*	89
Cn1c(=O)n(C)c2cc(NS(=O)(=O)c3ccc(C(C)(C)C)cc3)ccc21	15	33	85	75
COc1ccc(/C=C(/NC(=O)c2ccco2)C(=O)N2CCCC2=O)cc1	7	2	94	107
CCC(=O)Nc1nc2ccc3nc(C)sc3c2s1	-54	7	149*	102
COCC1CCN(Cc2nc(-c3cccs3)no2)C1 (centres undefined)	-37	5	135*	101
CCCC/C(=N\NC(=O)c1ccc(Br)o1)c1ccccc1	-18	3	116	99
CN(CC(=O)Nc1ccc(F)c(F)c1F)C(=O)/C=C/c1ccc(Cl)cc1	-13	0	112	100
CC1(C)CC(=O)c2c(O)cc(OCc3ccc(Br)cc3)cc2O1	-50	-14	146*	117
CC(C)CCN(C(=O)COc1ccc(C#N)cc1)c1c(N)n(Cc2ccccc2)c(=O)[nH]c1=O	-1	4	101	102
O=C(NCc1ccccn1)Nc1cccc(Cl)c1	-34	-11	133*	115
CCN(CC(=O)Nc1cccc(OC)c1)c1ncnc2sc(C)c(C)c12	8	15	93	88
C/C(=N\Nc1ccc([N+](=O)[O-])cc1)c1ccco1	-63	4	156*	99
Cc1ccc(-n2c(C)cc(C(=O)CSc3nncs3)c2C)cc1	-31	28	129*	82
Cc1ccc2nc(COc3ccc(Cl)cc3)cc(=O)n2c1	-41	10	136*	101
CC(C)CC(O)C1CCN(C(=O)CCc2nnc(-c3ccccc3)o2)CC1 (centres undefined)	1	3	98	100
CCc1ccc(CSc2nccn2-c2ccccc2)cc1	3	13	98	94
O=[N+]([O-])CC(=Nc1ccc(Cl)cc1)N/N=C\c1oc(O)c2ccccc12	-5	-37	104	136*
COc1ccc(-c2cc(C(=O)NC(C)C)no2)cc1	-43	10	144*	92
c1ccc(CCc2nc(-c3ccccn3)no2)cc1	-28	1	126	102
Cc1ccc(Cn2ccc(NC(=O)c3nn(C)cc3[N+](=O)[O-])n2)cc1	11	10	90	92
C/C(O)=C(/C#N)c1nc2ccccc2[nH]1	-2	1	102	105
CC(C)Cc1cc(C(=O)Nc2ccc3c(c2)OCO3)no1	-38	1	132*	99
O=C(Nc1ccccc1-c1nnc(SCc2ccccc2Cl)o1)c1ccccc1	3	17	97	91
SMILES	STAT1 blocker	STAT3 blocker	STAT1 act	STAT3 act
COc1ccc(NC(=O)/C=C/c2ccccc2)cn1	-46	4	141*	93
COc1ccc(C(=O)NNC(=O)c2ccc(S(=O)(=O)N3CCCCC3)cc2)cc1	6	10	93	97
Cc1ccc(Cl)cc1NC(=O)CCN1C(=O)C2C3CCC(C3)C2C1=O (centres undefined)	-3	-1	101	102
Cc1nn2cc(-c3ccc(Cl)cc3)cnc2c1Cl	-45	9	140*	94
O=C(Nc1nccs1)c1cncc(Br)c1	-48	-12	143*	118
Cc1ccc(CNC(=O)CSc2ccsc2[N+](=O)[O-])cc1	-37	-15	134*	115
Cc1cccc(CSc2cn(CC(=O)N3CCOCC3)c3ccccc23)c1	-32	-22	129*	114
CCC(=O)Nc1nc2cc(OC)ccc2s1	-44	6	140*	100
Cc1cccc(NC(=S)N=Nc2c(O)n(CN3CCOCC3)c3ccccc23)c1C	-2	-18	102	117
COc1ccc(C2CC(=O)C(C=NCCN3CCN(C(=S)Nc4ccccc4)CC3)=C(O)C2)cc1OC (centres undefined)	5	8	95	95
C/C(CCc1ccc2c(c1)OCO2)=N\NC(=O)c1ccccc1Br	-5	3	105	105
COc1ccccc1CN1CCN(Cc2nc(-c3cccs3)no2)CC1	-11	4	109	107
Cn1cc(Cl)c(C(=O)Nc2nc3ccccc3s2)n1	-52	31	148*	76
CC(=O)Nc1ccc2nc(NC(=O)CCc3ccccc3)sc2c1	-37	-1	134*	103
CS(=O)(=O)N1CCC(C(=O)N2CCN(C(c3ccccc3)c3ccccc3)CC2)CC1	2	2	96	105
CCCN(CCC)c1nc(N)nc(-c2cc(Cl)ccc2OC)n1	0	3	100	97
CCOC(=O)c1cnc2ccccc2c1Nc1cc(C(=O)O)ccc1C	10	5	92	100
CC(=O)OCC(=O)[C@@]12OC3(CCCC3)O[C@@H]1C[C@H]1[C@@H]3CCC4=CC(=O)C=C[C@]4(C)[C@@]3(F)[C@@H](O)C[C@@]12C	-32	-1	129*	103
Cc1ccc(S(=O)(=O)c2nnn(-c3cccc(F)c3)c2N)cc1	7	0	92	102
O=C(Nc1nc(-c2cccs2)cs1)c1cc2ccccc2oc1=O	-7	19	106	88
CCOC(=O)c1ccc(-c2ccc(/C=C(\C#N)C(=O)NCC3CCCO3)o2)cc1 (centres undefined)	-4	-38	104	135*
Cc1ccc(COc2ccc(Br)cc2/C=N/O)cc1	-39	19	135*	89
COc1ccccc1N1C(=O)S/C(=C\c2cc(C)n(C)c2C)C1=O	-42	12	137*	95
N/C(=N\OC(=O)/C=C/c1ccccc1Cl)c1ccccn1	43*	69*	59	43
COc1ccc(N(CCCN2C(=O)c3cccc4cccc(c34)C2=O)C(=O)c2cccnc2)cc1	2	-10	97	110
SMILES	STAT1 blocker	STAT3 blocker	STAT1 act	STAT3 act
O=C(Nc1cnc2ccccc2c1)N1CCCCC1	-36	2	135*	104
O=C(Cn1cnc2ccccc2c1=O)Nc1ccc2c(c1)OCCO2	-33	0	130*	107
O=C1OCC=C1NNC(=O)c1cccnc1	1	3	98	99
CCCC(=O)Nc1ccc(C#Cc2ccccc2)cc1	-44	-43	140*	146*
C=CCc1c(C)nc(N)[nH]c1=O	2	-1	98	104
COc1ccc(NC(=O)/C(Cl)=C(/Cl)S(=O)(=O)Cc2ccc(C)cc2)cn1	-37	-7	133*	111
CC(C)c1ccc(/C=N/Nc2ccc(C(=O)O)cc2)cc1	65*	84*	43	29
Cc1cc2nc(-c3ccc(SCC(=O)N4CCc5ccccc54)nc3)[nH]c2cc1C	-44	-36	139*	138*
N/C(=N\OC(=O)c1ccc(Cl)cc1)c1ccc(Cl)cc1	-13	6	112	99
C/C(=N/OCc1ccc(Br)cc1)c1ccccn1	-40	12	138*	90
CCOC(=O)c1nc(NCc2cccc(OC)c2)c2ccccc2n1	9	2	91	102

Bioassay records (PubChem BioAssay)
